ChEMBL document CHEMBL1154648, “1,3-Dipolar cycloaddition of C-aryl-N-phenylnitrones to (R)-1-(1-phenylethyl)-3-[(E)-arylmethylidene]tetrahydro-4(1H)-pyridinones: synthesis and antimycobacterial evaluation of enantiomerically pure spiroisoxazolidines” (2010)
Values after ≈ are worked out from the molar mass of the structure shown.

Each compound was assayed on Mycobacterium tuberculosis (assay: Antitubercular activity against Mycobacterium tuberculosis H37Rv after 28 days by agar dilution method). Settings: 672 h.
Type: functional
Method in brief: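 Tenfold serial dilutions were incorporated into Middlebrook 7H11 agar with OADC. The H37Rv inoculum came from fresh 7H11/OADC slants, set to 1 mg/mL wet weight in 0.05% Tween 80 saline and diluted 10^-2 (about 10^7 cfu/mL). 5 µL was spotted per tube and incubated at 37 °C, read at 28 days. MIC was the lowest concentration giving complete growth inhibition, tested in triplicate.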
C[C@H](c1ccccc1)N1CCC(=O)[C@]2(C1)ON=C(c1ccccc1)[C@H]2c1ccc(Cl)cc1 showed an MIC of 14.1 µM (≈ 6.25 µg/mL). In the case of CO[C@H]1/C=C/O[C@@]2(C)Oc3c(C)c(O)c4c(O)c(c(/C=N/N5CCN(C)CC5)c(O)c4c3C2=O)NC(=O)/C(C)=C\C=C\[C@H](C)[C@H](O)[C@@H](C)[C@@H](O)[C@@H](C)[C@H](OC(C)=O)[C@@H]1C [RIFAMPIN], the MIC is reported as 0.12 µM (≈ 0.0988 µg/mL). With Cc1ccc([C@H]2N(c3ccccc3)O[C@H](c3ccccc3)[C@@]23CN([C@H](C)c2ccccc2)CCC3=O)cc1 the MIC was 24.9 µM (≈ 12.5 µg/mL). Cc1ccc([C@@H]2[C@H](c3ccc(C)cc3)N(c3ccccc3)O[C@]23CN([C@H](C)c2ccccc2)CCC3=O)cc1 showed an MIC of 6.06 µM (≈ 3.13 µg/mL). Compound C[C@H](c1ccccc1)N1CCC(=O)[C@@]2(C1)[C@@H](c1ccccc1)ON(c1ccccc1)[C@@H]2c1ccccc1 has an MIC of 25.6 µM (≈ 12.5 µg/mL). Work on C[C@H](c1ccccc1)N1CCC(=O)[C@]2(C1)ON=C(c1ccccc1)[C@H]2c1ccccc1Cl yielded an MIC of 7.03 µM (≈ 3.13 µg/mL). C[C@H](c1ccccc1)N1CCC(=O)[C@]2(C1)ON=C(c1ccccc1)[C@H]2c1cccc2ccccc12 was tested, and the MIC was 27.1 µM (≈ 12.5 µg/mL). Compound Cc1ccc([C@@H]2[C@H](c3ccccc3)[C@]3(CN([C@H](C)c4ccccc4)CCC3=O)ON2c2ccccc2)cc1 has an MIC of 49.7 µM (≈ 25 µg/mL). C[C@H](c1ccccc1)N1CCC(=O)[C@@]2(C1)ON=C(c1ccc(Cl)cc1)[C@H]2c1ccccc1 gave an MIC of 14.1 µM (≈ 6.25 µg/mL). In the case of CC[C@@H](CO)NCCN[C@@H](CC)CO [ETHAMBUTOL], the MIC is reported as 7.64 µM (≈ 1.56 µg/mL). With C[C@H](c1ccccc1)N1CCC(=O)[C@]2(C1)ON(c1ccccc1)[C@@H](c1ccccc1)[C@H]2c1ccccc1 the MIC was 25.6 µM (≈ 12.5 µg/mL). With Cc1ccc([C@@H]2[C@H](c3ccc(C)cc3)[C@]3(CN([C@H](C)c4ccccc4)CCC3=O)ON2c2ccccc2)cc1 the MIC was 3.02 µM (≈ 1.56 µg/mL). Cc1ccc([C@@H]2[C@H](c3ccccc3)N(c3ccccc3)O[C@]23CN([C@H](C)c2ccccc2)CCC3=O)cc1 was tested, and the MIC was 12.4 µM (≈ 6.25 µg/mL). In the case of Cc1ccc([C@@H]2[C@H](c3ccc(Cl)cc3)[C@]3(CN([C@H](C)c4ccccc4)CCC3=O)ON2c2ccccc2)cc1, the MIC is reported as 23.3 µM (≈ 12.5 µg/mL). Cc1ccc([C@H]2[C@@H](c3ccccc3)N(c3ccccc3)O[C@@]23CN([C@H](C)c2ccccc2)CCC3=O)cc1 was tested, and the MIC was 24.9 µM (≈ 12.5 µg/mL). C[C@H](c1ccccc1)N1CCC(=O)[C@]2(C1)ON=C(c1ccc(Cl)cc1)[C@H]2c1ccc(Cl)cc1 was tested, and the MIC was 3.25 µM (≈ 1.56 µg/mL). C[C@H](c1ccccc1)N1CCC(=O)[C@]2(C1)ON=C(c1ccc(Cl)cc1)[C@H]2c1ccccc1Cl gave an MIC of 3.25 µM (≈ 1.56 µg/mL). With C[C@H](c1ccccc1)N1CCC(=O)[C@]2(C1)ON(c1ccccc1)[C@@H](c1ccccc1)[C@H]2c1ccccc1Cl the MIC was 23.9 µM (≈ 12.5 µg/mL). In the case of C[C@H](c1ccccc1)N1CCC(=O)[C@@]2(C1)ON(c1ccccc1)[C@H](c1ccccc1)[C@@H]2c1ccccc1, the MIC is reported as 25.6 µM (≈ 12.5 µg/mL). Compound Cc1ccc([C@@H]2[C@H](c3ccccc3Cl)[C@]3(CN([C@H](C)c4ccccc4)CCC3=O)ON2c2ccccc2)cc1 has an MIC of 11.6 µM (≈ 6.25 µg/mL). C[C@H](c1ccccc1)N1CCC(=O)[C@]2(C1)ON=C(c1ccc(Cl)cc1)[C@H]2c1cccc2ccccc12 showed an MIC of 25.2 µM (≈ 12.5 µg/mL). With Cc1ccc([C@H]2[C@@H](c3ccc(Cl)cc3)[C@@]3(CN([C@H](C)c4ccccc4)CCC3=O)ON2c2ccccc2)cc1 the MIC was 11.6 µM (≈ 6.25 µg/mL). C[C@H](c1ccccc1)N1CCC(=O)[C@@]2(C1)ON(c1ccccc1)[C@H](c1ccccc1)[C@@H]2c1ccccc1Cl gave an MIC of 5.98 µM (≈ 3.13 µg/mL). Compound C[C@H](c1ccccc1)N1CCC(=O)[C@]2(C1)ON=C(c1ccccc1)[C@H]2c1ccccc1 has an MIC of 60.9 µM (≈ 25 µg/mL). Compound Cc1ccc([C@@H]2C(c3ccccc3)=NO[C@]23CN([C@H](C)c2ccccc2)CCC3=O)cc1 has an MIC of 14.7 µM (≈ 6.25 µg/mL). For C[C@H](c1ccccc1)N1CCC(=O)[C@]2(C1)ON(c1ccccc1)[C@@H](c1ccccc1)[C@H]2c1cccs1, the MIC was 6.33 µM (≈ 3.13 µg/mL). Cc1ccc([C@H]2[C@@H](c3ccccc3)[C@@]3(CN([C@H](C)c4ccccc4)CCC3=O)ON2c2ccccc2)cc1 gave an MIC of 49.7 µM (≈ 25 µg/mL). With NNC(=O)c1ccncc1 [ISONIAZID] the MIC was 0.36 µM (≈ 0.0494 µg/mL). In the case of Cc1ccc([C@H]2[C@@H](c3cccs3)[C@@]3(CN([C@H](C)c4ccccc4)CCC3=O)ON2c2ccccc2)cc1, the MIC is reported as 24.6 µM (≈ 12.5 µg/mL). Work on Cc1ccc([C@@H]2C(c3ccc(Cl)cc3)=NO[C@]23CN([C@H](C)c2ccccc2)CCC3=O)cc1 yielded an MIC of 6.82 µM (≈ 3.13 µg/mL). In the case of Cc1ccc([C@H]2[C@@H](c3ccccc3Cl)[C@@]3(CN([C@H](C)c4ccccc4)CCC3=O)ON2c2ccccc2)cc1, the MIC is reported as 11.6 µM (≈ 6.25 µg/mL).

These compounds were tested on Mycobacterium tuberculosis (assay: Ratio of MIC for drug to MIC for ethambutol against Mycobacterium tuberculosis H37Rv after 28 days by agar dilution method). Settings: not given.
Type: functional
With Cc1ccc([C@@H]2[C@H](c3ccc(C)cc3)[C@]3(CN([C@H](C)c4ccccc4)CCC3=O)ON2c2ccccc2)cc1 the Ratio was 2.5.
